In publication PMC5761012 (Journal of Pharmaceutical Analysis, 2013):

Assays:
human plasma proteins = assay: Human plasma protein binding by equilibrium dialysis with UPLC-MS/MS; assay type: in vitro ADME; conditions: for Kd at 72 h: human, human plasma (equilibrium dialysis against phosphate buffer); for maximum binding ability β: modified Scatchard equation, extract 1.2 to 60 μg/mL, human plasma, Pt 71.28 g/L
How it was run: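 Blank human plasma was placed in 10 kDa dialysis bags (pre-soaked in pH 7.4 phosphate buffer) and dialysed at 4 °C for 72 h against buffer containing the aqueous plant extract (1.2–60 µg/mL). Inside-bag concentration gave total drug; outside gave free drug. Analysis was by UPLC–ESI-MS/MS after methanol/formic acid protein precipitation, with matrix-specific 1/x² weighted calibration. Parameters came from a modified Scatchard fit using Pt 71.28 g/L (Lowry) and plasma water 99.25%.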

[1] = Analyte stability in human plasma and phosphate buffer; assay type: in vitro ADME; conditions: for time stable at ambient temperature / reduction of the concentration after three freeze–thaw cycles: QC samples; for time stable at ambient temperature: human plasma and phosphate buffer, three concentration levels; for reduction of the concentration after three freeze–thaw cycles: −20 °C to room temperature; for time stable in auto-sampler conditions: processed QC samples, 15 °C
How it was run: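 Processed QC samples in human plasma and pH 7.4 phosphate buffer were tested at three concentration levels, three replicates each. Conditions were 6 h at ambient temperature, or three freeze (−20 °C)/thaw (room temperature) cycles followed by 24 h at 15 °C in the auto-sampler. Separately, samples were held 96 h at 4 °C. Mean UPLC–ESI-MS/MS concentrations were compared with freshly prepared QC samples.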

Row | Structure (SMILES) | Kd at 72 h (human plasma proteins) [µM] | maximum binding ability β (human plasma proteins) [µmol/g] | time stable at ambient temperature [1] | reduction of the concentration after three freeze–thaw cycles [1] [%] | time stable in auto-sampler conditions [1] [h]
1 | O=c1cc(-c2ccc(O)c(O)c2)oc2c([C@@H]3O[C@H](CO)[C@@H](O)[C@H](O)[C@H]3O)c(O)cc(O)c12 [orientin] | 26.6 | 2.685 | at least 6 h | < 10 | ≥ 24
2 | C[C@@H]1O[C@@H](Oc2c(-c3ccc(O)c(O)c3)oc3cc(O)cc(O)c3c2=O)[C@H](O)[C@H](O)[C@H]1O [quercitrin] | 5.29 | 0.6420 | at least 6 h | < 10 | ≥ 24
3 | O=c1cc(-c2ccc(O)cc2)oc2c([C@@H]3O[C@H](CO)[C@@H](O)[C@H](O)[C@H]3O)c(O)cc(O)c12 [vitexin] | 19.7 | 1.650 | at least 6 h | < 10 | ≥ 24
